In all, about 330,000 compounds went through this assay and about 1,000 (0.3%) were called active. The full list was thinned out, with actives kept by preference. A number with no mark means an inactive call.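 How the source made its calls: active means activity change at or below -40% at 20 µM; inactive means the rest.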

Apoptotic protease-activating factor 1 (Homo sapiens), sequence (O14727 whole entry, looked up): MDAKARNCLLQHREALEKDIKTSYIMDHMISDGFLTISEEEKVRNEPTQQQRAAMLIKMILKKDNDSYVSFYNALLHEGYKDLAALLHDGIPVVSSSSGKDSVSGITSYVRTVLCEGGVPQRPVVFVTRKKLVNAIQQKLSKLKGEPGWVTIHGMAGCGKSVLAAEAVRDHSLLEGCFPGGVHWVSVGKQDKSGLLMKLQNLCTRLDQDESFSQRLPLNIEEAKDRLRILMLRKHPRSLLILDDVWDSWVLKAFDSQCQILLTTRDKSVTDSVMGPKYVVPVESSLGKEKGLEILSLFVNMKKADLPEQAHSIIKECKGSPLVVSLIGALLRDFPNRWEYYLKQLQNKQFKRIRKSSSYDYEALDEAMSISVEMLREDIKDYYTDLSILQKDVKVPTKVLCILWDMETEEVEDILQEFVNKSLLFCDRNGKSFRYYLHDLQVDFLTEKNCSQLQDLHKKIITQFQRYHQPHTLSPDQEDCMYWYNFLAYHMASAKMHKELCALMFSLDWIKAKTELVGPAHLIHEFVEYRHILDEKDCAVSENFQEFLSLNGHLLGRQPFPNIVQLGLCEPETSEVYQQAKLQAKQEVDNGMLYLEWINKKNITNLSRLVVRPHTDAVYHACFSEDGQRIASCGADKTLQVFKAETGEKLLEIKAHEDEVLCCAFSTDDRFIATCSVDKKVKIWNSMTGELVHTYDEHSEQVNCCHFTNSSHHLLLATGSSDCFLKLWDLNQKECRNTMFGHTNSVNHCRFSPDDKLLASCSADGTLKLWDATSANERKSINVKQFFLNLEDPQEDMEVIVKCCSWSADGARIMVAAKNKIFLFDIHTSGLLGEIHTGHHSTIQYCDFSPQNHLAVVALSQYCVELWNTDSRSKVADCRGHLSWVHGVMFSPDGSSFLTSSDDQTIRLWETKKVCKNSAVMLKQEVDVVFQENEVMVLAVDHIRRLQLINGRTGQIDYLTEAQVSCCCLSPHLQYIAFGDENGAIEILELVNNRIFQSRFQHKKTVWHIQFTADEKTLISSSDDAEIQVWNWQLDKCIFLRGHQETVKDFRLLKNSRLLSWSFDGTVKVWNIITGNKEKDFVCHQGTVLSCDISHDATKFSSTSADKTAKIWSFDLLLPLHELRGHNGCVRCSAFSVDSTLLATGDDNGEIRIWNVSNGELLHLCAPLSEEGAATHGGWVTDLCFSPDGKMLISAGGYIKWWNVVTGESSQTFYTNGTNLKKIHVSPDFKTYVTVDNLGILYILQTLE

The test addresses Apoptotic protease-activating factor 1 (Homo sapiens) (UniProt O14727). The experiment in a line: enhancers of Apaf-1-driven caspase-3 activation – biochemical, DEVD-Rh110 fluorescence, uHTS, primary screen (AID 489031). To be noted: Apaf-1 apoptosome caspase-3 activation, at 20 µM, hits give low values. The gist of the method:
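Assay system – biochemical Apaf-1 apoptosome reconstitution · Medium – 20 mM HEPES buffer, pH 7.5, containing CHAPS and BSA · Incubation – 30 min preincubation, 50 min reaction, room temperature · Measured by – Caspase-3-released Rh110 fluorescence, 540 nm emission, 480 nm excitation · Read-out – Caspase-3 cleavage activity downstream of Apaf-1 activation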
In the case of `NC[C@H](Cc1ccccc1)NCCc1cc(C(F)(F)F)cc(C(F)(F)F)c1`, the activity change, negative = activation is 60.8%.
Regarding `Clc1cccc(-c2nc3nc4ccccc4nc3n2Cc2ccco2)c1`, the activity change, negative = activation is -136% (active).
Then `CN(CCOc1ccc(CC2SC(=O)NC2=O)cc1)c1ccccn1` (centres undefined), with -0.067%.
As for `Cc1[nH]n(-c2ccccc2)c(=O)c1/C=N/NC(=O)c1ccoc1C`, the activity change, negative = activation is 61.5%.
To `O=[N+]([O-])c1c(NCCO)cc(Sc2nc3ccccc3s2)c2nonc12` belongs 90.7%; to `Cc1cc2oc3ccc(NCCC4CCCN4C)cc3c(=O)c2cc1C` (centres undefined), 46.9%.
For `COc1cc(C(=O)NCc2nnc(SCC(=O)Nc3nc4ccc(C)cc4s3)o2)cc(OC)c1OC`, the activity change, negative = activation is -87.4% (active).
To `Cc1ccc(N=C2NC(=O)/C(=C/C=C/c3ccco3)S2)cc1C` belongs 61.8%; to `COc1ccc(N(CCC(=O)NCCc2ccccc2)S(=O)(=O)c2ccc(C)cc2C)cc1`, 54.9%; to `Cc1ccc(S(=O)(=O)N2CCN(C(=O)c3ccccc3-c3nc4ccccc4s3)CC2)c(C)c1`, 40.3%.
To `CC(=O)CCC(=O)c1ccc2ccccc2c1` belongs -178% (active); to `C[C@@H](CN1CCC[C@H]1CN1C(N)=NC[C@@H]1Cc1ccccc1)N1C[C@@H](Cc2ccccc2)N(CCCC2CCCC2)C1=N`, 70.9%.
Regarding `N#CC1(C#N)C(C(=O)C23CC4CC(CC(C4)C2)C3)C12CCOCC2` (centres undefined), the activity change, negative = activation is -214% (active).
As to `COc1ccc(C(CNC(=O)c2ccc(S(=O)(=O)Nc3ccccc3F)cc2)N(C)C)cc1` (centres undefined), the activity change, negative = activation is 56.5%.
For the compound `C#CCOCCOCCOCCNc1nc(N2CCN(C(=O)CCCCCCCCCCNC(=O)[C@H]([C@@H](C)CC)n3cc(CCCCN=C(N)N)nn3)CC2)nc(N2CCN(C(=O)CCCCCCCCCCNC(=O)[C@H](CO)n3cc(CCCSC)nn3)CC2)n1`, the activity change, negative = activation is 59.2%.
With `CN(C)CCCN(C(=O)c1ccc(S(=O)(=O)N2CCCCCC2)cc1)c1nc2ccc(Br)cc2s1`, the activity change, negative = activation is 60.4%.
Regarding `CCc1ccc(CNC(=O)C2CCN(c3nnc(C)c4c(C)n(-c5ccc(C)cc5)nc34)CC2)cc1`, the activity change, negative = activation was 42.3%.
`COc1ccc(S(=O)(=O)/N=C2\C=C(NS(=O)(=O)c3ccccc3)C(=O)c3ccccc32)cc1`: the activity change, negative = activation was 79.2%.
To `O=C(CCc1ccccc1)NNC(=O)c1ccc(Br)cc1` belongs -96.1% (active).
Regarding `C#CCOCCOCCOCCNc1nc(N2CCN(C(=O)CCCCCCCCCCNC(=O)Cn3cc(CCCCCN)nn3)CC2)nc(N2CCN(C(=O)CCCCCCCCCCNC(=O)[C@H](CO)n3cc(CCCSC)nn3)CC2)n1`, the activity change, negative = activation is 60.7%.
To `O=c1cc(N2CCCCC2)c(-c2ccccc2)nn1Cc1cccc(F)c1` belongs 44%; to `O=C1Nc2ccc([N+](=O)[O-])cc2C1=Nc1cccc(CO)c1`, 41.2%.
For the compound `CCCCCCCCCCOC(=O)Cn1c(COc2cccc(OC)c2)[n+](C)c2ccccc21`, the activity change, negative = activation was 65.3%.
With `CC1COc2ccccc2N1C(=O)c1cccnc1Cl` (centres undefined), the activity change, negative = activation was -62.8% (active).
Consider `CCCC(=O)Nc1nc2ccc(NC(=O)c3c(F)c(F)c(OC)c(F)c3F)cc2s1`, for which the activity change, negative = activation was -393% (active).
To `Cc1ccc(S(=O)(=O)c2c(N)n(C)c3nc4ccccc4nc23)cc1` belongs -405% (active); to `C(=N/Nc1cc(N2CCOCC2)nc(N2CCOCC2)n1)/c1ccccc1`, 76.5%; to `COc1ccc(NC(=O)CN(Cc2ccccc2)S(C)(=O)=O)cc1OC`, 40.8%.
Turning to `CCOc1[nH]n(-c2ccc(Cl)cc2)c(=O)c1C=Nc1ccc(O)cc1`, the activity change, negative = activation was 66.9%.
To `Cc1c(-c2nn(C)c(=O)c3ccccc23)oc2ccc(F)cc2c1=O` belongs 82%; to `COc1ccc(C2CC(c3ccccc3)Nc3ncnn32)cc1` (centres undefined), -445% (active); to `CC(=O)Nc1ccc(Nc2cc(C)nc(Nc3ccc(NC(C)=O)cc3)n2)cc1`, 46.2%.
As to `COCCNC(=O)Nc1ccc2nc(-c3ccco3)c(-c3ccco3)nc2c1`, the activity change, negative = activation is 64.8%.
Then `CC(C)N1CCC(NC(=O)Nc2ccccc2)CC1`, with -331% (active); and `CCOC(=O)N1CCC(c2cc(=O)n(-c3ccccc3)[nH]2)CC1`, with 86.7%.
To `CCC(=O)Nc1c(S(=O)(=O)c2ccccc2)c2nc3ccccc3nc2n1Cc1ccccc1` belongs 49.2%; to `O=C(Cc1cc(=O)[nH][nH]1)N/N=C/c1ccccc1[N+](=O)[O-]`, 40.8%.
To `CN1CCN(CCCNC(=O)c2ccc(/C=C3\Oc4ccccc4N(Cc4ccc(Cl)cc4)C3=O)cc2)CC1` belongs 56.6%; to `C=CC1=C(C(=O)O)N2C(=O)[C@@H](NC(=O)/C(=N\OCC(=O)O)c3csc(N)n3)[C@H]2SC1`, -78% (active); to `O=C(CCCN1CCc2[nH]c3ccc(F)cc3c2C1)c1ccc(F)cc1`, 65%.
On to `CCN(CC(=O)NCc1cccs1)C(=O)c1cccc(S(=O)(=O)Nc2ccccc2OC)c1`, for which the activity change, negative = activation was 60.2%.
As to `C=CCC[C@H](Cc1ccc(F)cc1)C(=O)OC[C@@H](NC(=O)[C@@H](CC=C)CC(=O)N[C@H](CO)Cc1ccccc1)C(C)(C)C`, the activity change, negative = activation was 40.6%.
Then `O=C(Nc1cccc(C(F)(F)F)c1)c1cnccn1`, with -50.6% (active).
As to `Cc1ccc(S(=O)(=O)N2CCOCC2)cc1C(=O)NC(=S)N(Cc1ccccc1)C(C)C`, the activity change, negative = activation is -57.7% (active).
In the case of `CCCCCCCCCCOC(=O)Cn1c(COc2ccc(C)cc2)[n+](C)c2ccccc21`, the activity change, negative = activation was 77.7%.
On to `CC1=NN(c2ccc(Cl)c(C(=O)O)c2)C(=O)/C1=C/c1ccc(-c2ccccc2[N+](=O)[O-])o1`, for which the activity change, negative = activation is 42.9%.
To `CCN1C(=NCc2ccc(OC)cc2)N[C@@H](CCc2ccccc2)[C@H](C(=O)NCc2ccc(OC)cc2)[C@H]1C` belongs 40.4%; to `Brc1ccc(/C=N/N2CCN(C3c4ccccc4-c4ccccc43)CC2)s1`, -255% (active); to `CCCCCCc1cc2cc(-c3nnc(-c4ccccc4)o3)c(=O)oc2cc1O`, 67.8%.
Then `COc1cc(C2C(C#N)=C(N)Oc3n[nH]c(-c4ccccn4)c32)cc(OC)c1OC` (centres undefined), with -84.8% (active).
Consider `Cc1cc(NC(=O)c2cccc(N3C(=O)CCC3=O)c2)no1`, for which the activity change, negative = activation was -110% (active).
`Clc1ccc(C2=CSC3=Nc4cccc5cccc(c45)N23)cc1`: the activity change, negative = activation was 90%.
In the case of `CC(=O)N=c1ncn(CC(COC(C)=O)OC(C)=O)c2nc[nH]c12` (centres undefined), the activity change, negative = activation is 74.2%.
Then `CC(=O)N(C1=C(Cl)C(=O)c2ccccc2C1=O)c1ccc(C(=O)O)cc1`, with 89%.
To `COc1ccc2sc(-c3ccccc3OC)c(-c3ccc(OCCN4CCCC4)cc3)c2c1` belongs 73.4%; to `COC(=O)C(C)N(C#N)c1nc(C)nc(C)n1` (centres undefined), -363% (active); to `COc1ccc(-c2nc3cc(C)ccn3c2NC2CCCCC2)cc1SC1CCCCC1`, 48.4%.
To `CCN1C(=O)c2cccc3c(N)ccc1c23` belongs 97.1%; to `O=C(Nc1cccc(-c2nc3ccccc3[nH]2)c1)c1ccc(C(=O)Nc2cccc(-c3nc4ccccc4[nH]3)c2)cc1`, -44% (active); to `CCCC[C@@H]1CN=C(N)N1CCc1cc(C(F)(F)F)cc(C(F)(F)F)c1`, 52.3%.
As for `COc1ccc(S(=O)(=O)N2CCCCC2)cc1NC(=O)c1cc([N+](=O)[O-])ccc1N1CCOCC1`, the activity change, negative = activation was -42.8% (active).
Regarding `COC1=C(N2CCOCC2)C(=O)c2ccccc2C1=O`, the activity change, negative = activation is 65.8%.
Then `CCC(C)(C)c1ccc(OCC(=O)N(C)C)c(C(C)(C)CC)c1`, with 56.5%.
To `Cc1ccc2nc(N3CCN(C(=O)c4ccco4)CC3)sc2c1` belongs 41.9%.

Values taken from PubChem BioAssay AID489031 (Sanford-Burnham Center for Chemical Genomics, 2010).
